Test results reported in paper PMC3644855 (Nuclear medicine and biology, 2009).
Values joined by “and” are separate entries in the source; they are usually repeats but may differ in a detail not shown here. Equal entries are not always repeated. Where two headings read alike, the source gives them in different places.

What was measured:
[1] = biological target: T1, 5-HT1A receptor (Rattus norvegicus, UniProt P19327); assay: Brain tissue specific binding ratio [; assay type: in vivo
T1 sequence (P19327 1-422): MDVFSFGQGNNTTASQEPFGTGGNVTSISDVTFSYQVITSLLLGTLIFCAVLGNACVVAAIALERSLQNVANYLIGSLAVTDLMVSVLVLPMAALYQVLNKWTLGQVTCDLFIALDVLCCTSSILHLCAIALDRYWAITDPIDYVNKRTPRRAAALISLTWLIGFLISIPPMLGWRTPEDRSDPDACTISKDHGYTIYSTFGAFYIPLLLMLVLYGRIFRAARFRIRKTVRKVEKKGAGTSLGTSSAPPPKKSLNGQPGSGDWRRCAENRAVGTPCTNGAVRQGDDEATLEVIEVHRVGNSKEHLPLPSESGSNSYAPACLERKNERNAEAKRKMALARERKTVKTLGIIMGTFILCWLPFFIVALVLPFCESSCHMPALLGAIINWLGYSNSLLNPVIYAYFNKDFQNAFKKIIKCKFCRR
Outline: (§1)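 Male Sprague-Dawley rats (220–260 g, 3 per group), awake, got i.v. 0.5–1 mCi 18F-labelled test compound in 100 μL, carrying 1, 11 or 18 nmol unlabelled compound; killed at 5 or 30 min. Dissected brain regions and plasma, spiked with internal standard, homogenized at pH 12.5, extracted with hexane:ethyl acetate (4:1), dried and redissolved in 50% CH3CN. Analysed by UPLC-Q-TOF (positive ESI) against matrix calibration, triplicate. DUR = %ID/g × body weight/100.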

[2] = assay type: in vivo; details: rat i.v., LC/MS
Outline: as §1

[3] = rat i.v., 1 nmol, 30 min, LC/MS
[4] = rat i.v., 11 nmol, 30 min, LC/MS
[5] = rat i.v., 18 nmol, 30 min, LC/MS

## COc1ccccc1N1CCN(CCN(C(=O)c2ccc(F)cc2)c2ncccn2)CC1 [FPWAY, 4-Fluoro-N-{2-[4-(2-methoxyphenyl)-1-piperazinyl]ethyl}-N-(2-pyrimidinyl)benzamide]
[1]; rat i.v., 1 nmol, 5 min, LC/MS
  Specific binding ratio [(DURtissue/DURCb)−1] Hippocampus: 2.30 and 2.30±0.42
  Specific binding ratio [(DURtissue/DURCb)−1] brain stem: 0.75±0.35
  Specific binding ratio [(DURtissue/DURCb)−1] caudate: 0.30±0.13
  Specific binding ratio [(DURtissue/DURCb)−1] cortex: 1.34±0.27
  Specific binding ratio [(DURtissue/DURCb)−1] thalamus: 0.84±0.30
[1]; [3]
  Specific binding ratio [(DURtissue/DURCb)−1] Hippocampus: 5.87 and 5.87±0.56
  Specific binding ratio [(DURtissue/DURCb)−1] brain stem: 1.99±0.53
  Specific binding ratio [(DURtissue/DURCb)−1] caudate: 0.95±0.06
  Specific binding ratio [(DURtissue/DURCb)−1] cortex: 2.29±0.06
  Specific binding ratio [(DURtissue/DURCb)−1] thalamus: 1.58±0.58
[1]; [4]
  Specific binding ratio [(DURtissue/DURCb)−1] Hippocampus: 2.43 and 2.43±0.35
  Specific binding ratio [(DURtissue/DURCb)−1] brain stem: 0.42±0.33
  Specific binding ratio [(DURtissue/DURCb)−1] caudate: 0.65±0.31
  Specific binding ratio [(DURtissue/DURCb)−1] cortex: 1.26±0.28
  Specific binding ratio [(DURtissue/DURCb)−1] thalamus: 0.78±0.29
[1]; rat i.v., 17 nmol, 30 min, hippocampus, LC/MS
  specific binding ratio hippocampus: 2.42
[1]; [5]
  Specific binding ratio [(DURtissue/DURCb)−1] Hippocampus: 2.42±0.28
  Specific binding ratio [(DURtissue/DURCb)−1] brain stem: 0.93±0.13
  Specific binding ratio [(DURtissue/DURCb)−1] caudate: 0.67±0.31
  Specific binding ratio [(DURtissue/DURCb)−1] cortex: 1.61±0.39
  Specific binding ratio [(DURtissue/DURCb)−1] thalamus: 0.91±0.14
[1]; rat, 1, 11 and 18 nmol mass doses, hippocampus
  saturability of binding with increasing mass dose: demonstrates saturability of binding
[2]; 1 nmol, 5 min
  DUR Hippocampus: 4.28 %ID/g * body weight/100 and 4.28±0.35 %ID/g * body weight/100
  DUR brain stem: 2.36±0.35 %ID/g * body weight/100
  DUR caudate: 1.70±0.30 %ID/g * body weight/100
  DUR cerebellum: 1.31±0.21 %ID/g * body weight/100
  DUR cortex: 3.10±0.78 %ID/g * body weight/100
  DUR plasma: 0.49±0.17 %ID/g * body weight/100
  DUR thalamus: 2.39±0.45 %ID/g * body weight/100
[2]; 1 nmol, 30 min
  DUR Hippocampus: 2.20 %ID/g * body weight/100 and 2.20±0.38 %ID/g * body weight/100
  DUR brain stem: 0.98±0.05 %ID/g * body weight/100
  DUR caudate: 0.60±0.04 %ID/g * body weight/100
  DUR cerebellum: 0.32±0.08 %ID/g * body weight/100
  DUR cortex: 1.06±0.25 %ID/g * body weight/100
  DUR plasma: 0.21±0.07 %ID/g * body weight/100
  DUR thalamus: 0.81±0.02 %ID/g * body weight/100
[2]; 11 nmol, 30 min
  DUR Hippocampus: 0.79 %ID/g * body weight/100 and 0.79±0.08 %ID/g * body weight/100
  DUR brain stem: 0.32±0.05 %ID/g * body weight/100
  DUR caudate: 0.38±0.06 %ID/g * body weight/100
  DUR cerebellum: 0.23±0.03 %ID/g * body weight/100
  DUR cortex: 0.52±0.05 %ID/g * body weight/100
  DUR plasma: 0.13±0.02 %ID/g * body weight/100
  DUR thalamus: 0.41±0.08 %ID/g * body weight/100
[2]; 17 nmol, 30 min, hippocampus
  hippocampus uptake (DUR): 0.53
[2]; 18 nmol, 30 min
  DUR Hippocampus: 0.53±0.03 %ID/g * body weight/100
  DUR brain stem: 0.30±0.05 %ID/g * body weight/100
  DUR caudate: 0.25±0.08 %ID/g * body weight/100
  DUR cerebellum: 0.16±0.02 %ID/g * body weight/100
  DUR cortex: 0.41±0.18 %ID/g * body weight/100
  DUR plasma: 0.33±0.11 %ID/g * body weight/100
  DUR thalamus: 0.30±0.04 %ID/g * body weight/100
